From ChEMBL document CHEMBL1143171, “Structure-activity studies on 1,3-dioxane-2-carboxylic acid derivatives, a novel class of subtype-selective peroxisome proliferator-activated receptor alpha (PPARalpha) agonists” (Bioorg Med Chem, 2008)

Columns and labels:
[1] = target: T1, Peroxisome proliferator-activated receptor delta (Homo sapiens) (UniProt Q03181); assay: Agonist activity at human PPARdelta expressed in CV1 cells at 10 uM by transactivation assay; format: functional, cell-based; conditions: CV-1
T1 sequence (whole entry): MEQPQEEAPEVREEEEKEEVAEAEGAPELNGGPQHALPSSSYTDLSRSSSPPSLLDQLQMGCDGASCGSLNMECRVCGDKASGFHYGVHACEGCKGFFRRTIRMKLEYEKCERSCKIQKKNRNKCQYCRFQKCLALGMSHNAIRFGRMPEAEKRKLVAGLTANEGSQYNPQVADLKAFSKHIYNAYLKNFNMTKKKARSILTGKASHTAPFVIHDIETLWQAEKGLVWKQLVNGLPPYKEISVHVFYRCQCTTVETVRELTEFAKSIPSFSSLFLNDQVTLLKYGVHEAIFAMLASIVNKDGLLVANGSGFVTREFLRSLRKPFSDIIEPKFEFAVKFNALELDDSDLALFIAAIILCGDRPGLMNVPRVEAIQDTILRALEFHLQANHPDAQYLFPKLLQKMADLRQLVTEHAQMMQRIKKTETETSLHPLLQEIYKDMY
Summary of the method: (§1)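 Human full-length PPAR subtype (pSG5) cotransfected into CV-1 cells with a PPRE (rat acyl-CoA oxidase, ×3)–TK firefly luciferase reporter and a Renilla TK control. Cells were cultured in DMEM/10% FBS at 37 °C under 5% CO2, then exposed to compound at 10 µM (0.1% DMSO final) for 48 h. The dual-luciferase read-out is given as a percentage of the positive control's maximum activity (n = 2).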

[2] = target: T2, Peroxisome proliferator-activated receptor gamma (Homo sapiens) (UniProt P37231); assay: Agonist activity at human PPARgamma expressed in CV1 cells at 10 uM by transactivation assay; format: functional, cell-based; conditions: CV-1; summary of the method: as §1
T2 sequence (whole entry): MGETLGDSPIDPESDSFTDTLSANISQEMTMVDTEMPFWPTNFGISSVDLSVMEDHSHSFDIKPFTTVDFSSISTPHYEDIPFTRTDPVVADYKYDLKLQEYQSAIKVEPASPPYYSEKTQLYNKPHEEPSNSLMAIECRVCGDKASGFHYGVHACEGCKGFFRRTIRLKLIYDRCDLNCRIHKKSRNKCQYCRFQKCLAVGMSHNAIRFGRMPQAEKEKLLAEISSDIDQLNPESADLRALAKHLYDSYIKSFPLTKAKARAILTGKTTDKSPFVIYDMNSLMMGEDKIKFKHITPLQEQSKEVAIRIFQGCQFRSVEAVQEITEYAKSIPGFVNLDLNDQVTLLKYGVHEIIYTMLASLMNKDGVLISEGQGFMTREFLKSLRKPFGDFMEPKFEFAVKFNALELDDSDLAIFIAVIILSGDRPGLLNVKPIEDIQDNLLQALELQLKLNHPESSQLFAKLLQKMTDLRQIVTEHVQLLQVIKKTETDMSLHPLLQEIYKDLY

[3] = target: T3, Peroxisome proliferator-activated receptor alpha (Homo sapiens, UniProt Q07869); assay: Agonist activity at human PPARalpha expressed in CV1 cells by transactivation assay; format: functional, cell-based, CV-1
T3 sequence (Q07869 whole entry): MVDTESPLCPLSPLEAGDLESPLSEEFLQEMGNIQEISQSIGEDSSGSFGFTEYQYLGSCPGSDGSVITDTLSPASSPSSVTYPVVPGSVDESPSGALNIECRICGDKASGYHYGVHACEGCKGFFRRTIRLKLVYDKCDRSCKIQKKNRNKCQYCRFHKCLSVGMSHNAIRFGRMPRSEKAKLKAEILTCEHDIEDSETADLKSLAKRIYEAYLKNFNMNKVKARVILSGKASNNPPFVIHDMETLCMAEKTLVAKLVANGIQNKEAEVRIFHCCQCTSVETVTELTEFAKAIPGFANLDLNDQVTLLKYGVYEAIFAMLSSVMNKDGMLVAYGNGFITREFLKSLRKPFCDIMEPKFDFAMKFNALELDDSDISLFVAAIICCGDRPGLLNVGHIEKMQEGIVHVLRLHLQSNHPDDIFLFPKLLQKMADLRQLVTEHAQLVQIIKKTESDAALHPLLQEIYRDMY

Mus musculus [4] = assay: Hypoglycemic effect on diabetic KK-Ay mouse assessed as reduction of plasma glucose level at 1 mg/kg/day, po after 4 days; format: functional; design: scale not given: the % may be the effect or the level left
Summary of the method: (§2)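 Male KK-Ay mice, 10 weeks old and fed chow ad libitum, were dosed orally once daily for 4 days (n = 5) with suspensions in 0.5% methylcellulose. On the day after the last dose, nonfasted tail-vein plasma was assayed enzymatically for TG and glucose. Vena cava plasma taken under pentobarbital had lipoprotein cholesterol measured by HPLC with on-line enzymatic detection. Values are % change of the group mean from vehicle controls.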

Mus musculus [5] = assay: Hypolipidemic effect on diabetic KK-Ay mouse assessed as reduction of plasma VLDL cholesterol level at 1 mg/kg/day, po after 4 days; format: functional; design: scale not given: the % may be the effect or the level left; summary of the method: as §2
[6] = Selectivity for mouse PPARalpha over human PPARalpha
[7] = target: T4, Peroxisome proliferator-activated receptor gamma (Mus musculus) (UniProt P37238); assay: Agonist activity at mouse PPARgamma expressed in CV1 cells at 10 uM by transactivation assay; format: functional, cell-based; conditions: CV-1
T4 sequence (whole entry): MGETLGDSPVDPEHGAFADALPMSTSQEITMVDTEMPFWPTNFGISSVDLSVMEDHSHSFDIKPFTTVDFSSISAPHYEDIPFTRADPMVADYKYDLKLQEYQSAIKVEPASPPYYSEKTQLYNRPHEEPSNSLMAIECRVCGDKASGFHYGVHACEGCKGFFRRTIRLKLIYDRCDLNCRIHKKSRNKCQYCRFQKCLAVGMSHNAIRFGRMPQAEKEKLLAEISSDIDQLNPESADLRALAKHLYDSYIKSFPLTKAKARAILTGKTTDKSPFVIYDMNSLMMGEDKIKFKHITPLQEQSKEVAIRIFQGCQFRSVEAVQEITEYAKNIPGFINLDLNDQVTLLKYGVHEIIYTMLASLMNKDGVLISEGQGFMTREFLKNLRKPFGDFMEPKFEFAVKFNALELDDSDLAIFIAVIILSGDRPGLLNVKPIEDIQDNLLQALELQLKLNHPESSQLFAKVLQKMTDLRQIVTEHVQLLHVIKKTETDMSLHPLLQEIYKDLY

[8] = target: T5, Peroxisome proliferator-activated receptor alpha (Mus musculus, UniProt P23204); assay: Agonist activity at mouse PPARalpha expressed in CV1 cells by transactivation assay; format: functional, cell-based, CV-1
T5 sequence (P23204 whole entry): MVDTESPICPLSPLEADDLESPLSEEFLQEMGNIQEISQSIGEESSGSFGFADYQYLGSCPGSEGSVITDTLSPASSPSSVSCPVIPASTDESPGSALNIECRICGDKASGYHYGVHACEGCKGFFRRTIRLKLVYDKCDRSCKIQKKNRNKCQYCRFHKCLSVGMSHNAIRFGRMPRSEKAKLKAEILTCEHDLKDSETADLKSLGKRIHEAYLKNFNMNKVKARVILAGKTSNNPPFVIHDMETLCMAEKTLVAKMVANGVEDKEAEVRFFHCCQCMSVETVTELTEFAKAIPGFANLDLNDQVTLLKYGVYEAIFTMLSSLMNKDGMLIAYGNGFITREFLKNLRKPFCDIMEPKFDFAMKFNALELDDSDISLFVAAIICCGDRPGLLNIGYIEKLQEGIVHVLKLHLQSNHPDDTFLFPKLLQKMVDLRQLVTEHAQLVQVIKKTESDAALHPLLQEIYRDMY

Mus musculus [9] = assay: Hypolipidemic effect on diabetic KK-Ay mouse assessed as reduction of plasma triglyceride level at 1 mg/kg/day, po after 4 days; format: functional; design: scale not given: the % may be the effect or the level left; summary of the method: as §2
Mus musculus [10] = assay: Hypolipidemic effect on diabetic KK-Ay mouse assessed as increase in plasma HDL cholesterol level at 1 mg/kg/day, po after 4 days; format: functional; summary of the method: as §2
[11] = target: T6, Peroxisome proliferator-activated receptor gamma (Homo sapiens, UniProt P37231); assay: Agonist activity at human PPARgamma expressed in CV1 cells by transactivation assay; format: functional, cell-based, CV-1
T6 sequence (P37231 whole entry): T2 sequence (whole entry)

Homo sapiens = organism: Homo sapiens; assay: Selectivity for human PPARalpha over human PPARgamma
[12] = target: T7, Peroxisome proliferator-activated receptor delta (Homo sapiens, UniProt Q03181); assay: Agonist activity at human PPARdelta expressed in CV1 cells by transactivation assay; format: functional, cell-based, CV-1
T7 sequence (Q03181 whole entry): T1 sequence (whole entry)

[13] = target: T8, Peroxisome proliferator-activated receptor alpha (Homo sapiens) (UniProt Q07869); assay: Agonist activity at human PPARalpha expressed in CV1 cells at 10 uM by transactivation assay; format: functional, cell-based; conditions: CV-1; summary of the method: as §1
T8 sequence (whole entry): T3 sequence (Q07869 whole entry)

[14] = target: T9, Peroxisome proliferator-activated receptor gamma (Mus musculus, UniProt P37238); assay: Agonist activity at mouse PPARgamma expressed in CV1 cells by transactivation assay; format: functional, cell-based, CV-1
T9 sequence (P37238 whole entry): T4 sequence (whole entry)

| Structure (SMILES) | Activity [1] [%] | Activity [2] [%] | EC50 [3] [nM] | EC50 [11] [nM] | further results |
| --- | --- | --- | --- | --- | --- |
| Cc1cccc(-c2nc(CCCC[C@H]3CO[C@@](C)(C(=O)O)OC3)c(C)o2)c1 | 16 | 34 | 30 | – | – |
| Cc1ccc(-c2nc(CCCC[C@H]3CO[C@@](C)(C(=O)O)OC3)c(C)o2)cc1C | 0 | 42 | 3 | – | Activity (Mus musculus [4]): -32%; Activity (Mus musculus [5]): -92%; Selectivity ratio [6]: 10; Activity [7]: 42%; EC50 [8]: 30 nM; Activity (Mus musculus [9]): -89%; Activity (Mus musculus [10]): 21% |
| Cc1ccc(-c2nc(CCCC[C@H]3CO[C@@](C)(C(=O)O)OC3)c(C(F)(F)F)o2)cc1 | 24 | – | 300 | 3000 | – |
| CCc1ccc(-c2nc(CCCC[C@H]3CO[C@@](C)(C(=O)O)OC3)c(C)o2)cc1 | 0 | – | 10 | 3000 | Selectivity ratio (Homo sapiens): 300 |
| Cc1oc(-c2ccc(Cl)cc2)nc1CCCC[C@H]1CO[C@@](C)(C(=O)O)OC1 | 9 | 21 | 30 | – | – |
| CCc1oc(-c2ccc(C)cc2)nc1CCCC[C@H]1CO[C@@](C)(C(=O)O)OC1 | 3 | – | 30 | 10000 | – |
| CC(C)(Oc1ccc(CCNC(=O)c2ccc(Cl)cc2)cc1)C(=O)O [BEZAFIBRATE] | – | – | – | 3000 | EC50 [12]: 30000 nM |
| Cc1ccc(-c2nc(CCCC[C@H]3CO[C@@](C)(C(=O)O)OC3)c(C)o2)cc1 | 7 | 31 | – | 9600 | Activity (Mus musculus [4]): -21%; Activity (Mus musculus [5]): -50%; Activity [7]: 45%; EC50 [8]: 30 nM; EC50 [12]: > 100000 nM; Activity (Mus musculus [9]): -71%; Activity (Mus musculus [10]): 34% |
| COc1ccc(-c2nc(CCCC[C@H]3CO[C@@](C)(C(=O)O)OC3)c(C)o2)cc1 | 20 | 18 | 30 | – | – |
| Cc1ccc(-c2nc(CCCC[C@H]3CO[C@@](C)(C(=O)O)OC3)c(C)s2)cc1 | 0 | 25 | 300 | – | – |
| Cc1ccc(-c2nc(CCCC[C@H]3CO[C@@](C)(C(=O)O)OC3)c(C)n2C)cc1 | 0 | 0 | – | – | Activity [13]: 6% |
| Cc1ccc(-c2nc(CCCC[C@H]3CO[C@@](C)(C(=O)O)OC3)c(C)o2)cc1F | 25 | 45 | 10 | – | Activity (Mus musculus [4]): -12%; Activity (Mus musculus [5]): -63%; Selectivity ratio [6]: 10; EC50 [14]: 10000 nM; EC50 [8]: 100 nM; Activity (Mus musculus [9]): -53%; Activity (Mus musculus [10]): 21% |
| Cc1ccccc1-c1nc(CCCC[C@H]2CO[C@@](C)(C(=O)O)OC2)c(C)o1 | 5 | 23 | 300 | – | – |
| Cc1oc(-c2ccccc2)nc1CCCC[C@H]1CO[C@@](C)(C(=O)O)OC1 | 0 | – | 300 | 100000 | Activity (Mus musculus [4]): -12%; Activity (Mus musculus [5]): -29%; Activity [7]: 11%; EC50 [8]: 1000 nM; Activity (Mus musculus [9]): -46%; Activity (Mus musculus [10]): 36% |
| Cc1ccc(-c2nc(CCCC[C@H]3CO[C@@](C)(C(=O)O)OC3)c(C)o2)c(C)c1 | 16 | 35 | 30 | – | – |
| Cc1oc(-c2ccc(C(F)(F)F)cc2)nc1CCCC[C@H]1CO[C@@](C)(C(=O)O)OC1 | 34 | 41 | 30 | – | – |
